# Experimental data pooled from the literature.
# Each line is one published result; the experiments were not run side by side.
# Target: Ephrin type-A receptor 5 (EPHA5, Homo sapiens, UniProt P54756)
# One construct used (P54756 675-936, limits assumed): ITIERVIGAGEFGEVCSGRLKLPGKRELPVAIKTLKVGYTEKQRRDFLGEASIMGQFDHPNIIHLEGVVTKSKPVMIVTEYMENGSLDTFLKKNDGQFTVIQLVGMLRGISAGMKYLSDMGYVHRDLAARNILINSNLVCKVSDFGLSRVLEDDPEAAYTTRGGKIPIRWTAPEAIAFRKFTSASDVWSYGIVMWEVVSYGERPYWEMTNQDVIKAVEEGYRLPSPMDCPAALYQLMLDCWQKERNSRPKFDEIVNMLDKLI
Compound,effect on,action,method,concentration,endpoint,result
CCc1ccccc1C(=O)Nc1n[nH]c2c(C)c(F)c(C3C(C#N)=C(C)N(C)C(C)=C3C#N)cc12,cell-free assay,,competition with immobilised ligand,1 µM,remaining binding,87%
CC(C)c1ccc(NC(=O)c2cccs2)c(-c2nc3ccccc3[nH]c2=O)c1,enzyme activity,inhibitor,,1 µM,activity vs control,112%
CNC(=O)c1cc(Oc2ccc(NC(=O)Nc3ccc(Cl)c(C(F)(F)F)c3)cc2)ccn1,enzyme activity,inhibitor,,0.3 µM,inhibition,32%
C#Cc1cccc(Nc2ncnc3cc(OCCOC)c(OCCOC)cc23)c1,cell-free assay,,,0.5 µM,remaining signal,99.1%
CC/C(=N\NC(=O)NCc1cccc(O)c1)c1ccc(O)c(C)c1O,enzyme activity,inhibitor,,0.1 µM,inhibition,-3.3%
CCCS(=O)(=O)Nc1ccc(F)c(C(=O)c2c[nH]c3ncc(-c4ccc(Cl)cc4)cc23)c1F,enzyme activity,inhibitor,,1 µM,inhibition,< 20%
Cc1noc([C@H]2C[C@@H](c3ccc(C(F)(F)F)cc3)CN(C(=O)N3CCS(=O)(=O)C3)C2)n1,cell-free assay,,competition with immobilised ligand,1 µM,remaining binding,100%
Cc1ccc(C(=O)NCc2ccsc2)cc1C#Cc1cn(C(C)C)c2ncnc(N)c12,enzyme activity,inhibitor,,1 µM,activity vs control,1%
N#CCCc1ccc2c(c1)-c1[nH]c3ccc([N+](=O)[O-])cc3c1CC(=O)N2,cell-free assay,,,0.5 µM,remaining signal,88.5%
Cc1cc(NC(=O)c2cccc3cc(-c4cccc5[nH]nc(N)c45)ccc23)ccc1F,enzyme activity,inhibitor,,0.1 µM,activity vs control,99%
CC(C)(O)[C@H]1CC[C@H](Nc2ccc3ncc(-c4cccc(C(F)(F)F)c4)n3n2)CC1,enzyme activity,inhibitor,,1 µM,remaining activity,101%
Cn1cc(Cl)c2c(Oc3c(F)cc(Nc4cc(Cl)nc(N)n4)cc3F)ccnc21,cell-free assay,,competition with immobilised ligand,0.1 µM,remaining binding,100%
CCN(CC)CCNC(=O)c1c(C)[nH]c(/C=C2\C(=O)Nc3ccc(F)cc32)c1C,enzyme activity,inhibitor,,0.3 µM,inhibition,7%
O=C(Nc1ccc(Oc2ccc(F)cc2)cc1)N1CCc2ncccc2[C@H]1c1ccc(F)cc1,cell-free assay,,competition with immobilised ligand,1 µM,remaining binding,100%
CNC(=O)c1cc2c(Oc3ccc(NC(=O)C4(C(=O)Nc5ccc(F)cc5)CC4)cc3)ccnc2cc1OC,enzyme activity,inhibitor,radiometric,1 µM,inhibition,96%
N#CC1(c2ccccn2)CCN(Cc2cc(C(=O)N3CCCC3)c(=O)n3ccccc23)CC1,cell-free assay,,competition with immobilised ligand,1 µM,remaining binding,100%
O=C(Nc1cnn(-c2csc(C(=O)NC3COC3)c2)c1)Nc1ccccc1Cl,enzyme activity,inhibitor,,5 µM,remaining activity,96.9%
